Results on 7 compounds are retold here after article PMC3583367 (ACS medicinal chemistry letters, 2013).

For data set [1], the system named is MDA-MB-231 breast cancer cells. Kind of data set: Cellular morphological changes under light microscopy. Format: cell-based, human. As to conditions: MDA-MB-231, 48 h, 1 μM, 5 μM and 10 μM.
Data set [2] concerns STAT3 promoter activity. In words: STAT3 dual luciferase reporter assay. Format: cell-based, human. As to conditions: 24 h pre-treatment. Put shortly:
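MDA-MB-231 cells were transiently transfected with the pSTAT3-Luc reporter vector and pretreated with test compound at different concentrations for 24 h. STAT3 promoter activity was then read by luciferase.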
In general terms: Reporter assays use an easily measured gene product as a stand-in for the process of interest.

Data set [3] concerns STAT3. Kind of data set: Western blot of total and phosphorylated STAT3 in MDA-MB-231 cells. As to conditions: MDA-MB-231, 24 h. The format is cell-based, human. Put shortly: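 MDA-MB-231 cells were treated with different doses of test compound for 24 h, then probed by Western blot for total STAT3 and Tyr-705 phospho-STAT3. Bands were quantified by densitometry over three independent experiments, with significance at p < 0.05 and p < 0.01.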
For orientation: In western blotting, separated proteins are transferred to a membrane and probed.

In data set [4] the test system is MDA-MB-231 breast cancer cells. In words: Annexin V-based flow cytometry apoptosis measurement. Format: cell-based, human. As to conditions: MDA-MB-231, dose-dependent. (Flow cytometry measures light scatter and fluorescence of single cells or particles in a stream.)
Data set [5] concerns human breast and pancreatic cancer cell lines. Kind of data set: MTS proliferation assays, statements over the cell line panel. As to conditions: for antiproliferative activity (in words): MCF-7, MDA-MB-231, AsPC1, Panc-1, MTS assays. Format: cell-based.
Data set [6] deals with caspase-3. Kind of data set: Western blot of cleaved caspase-3 in MDA-MB-231 cells. The note with it: MDA-MB-231, Western blot. The format is cell-based, human. The essentials: (§1)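 Protein expression in MDA-MB-231 cells was analysed by Western blot after treatment with test compound. Band intensities were quantified by densitometry over three independent experiments, with significance marked at p < 0.05 and p < 0.01.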

For data set [7], the system named is cyclin D1. In words: Western blot of cyclin D1 in MDA-MB-231 cells. The format is cell-based, human. The note with it: MDA-MB-231, Western blot. Put shortly:
as §1

Data set [8] concerns MDA-MB-231 xenograft tumors. In words: MDA-MB-231 xenograft tumor growth model. The format is in vivo, mice.
Data set [9] can be described thus: Signs of toxicity in mice. Format: in vivo. The note with it: 75 mg/kg.

Turning to `O=C(Nc1ccc([N+](=O)[O-])cc1Cl)c1cc(Cl)ccc1OC1CCNCC1` [Compound 10], the “cell proliferation and apoptosis with cellular morphological changes” value in data set [1] was “significantly inhibited cell proliferation and induced apoptosis”.
`O=C(Nc1ccc([N+](=O)[O-])cc1Cl)c1cc(Cl)ccc1O` [Compound 1, niclosamide, reference compound]: in data set [2] (20 μM, MDA-MB-231), the “STAT3 promoter activity (in words)” value is given as “suppressed”. Also, in [3], the “phosphorylated STAT3 (p-STAT3) at Tyr-705” value is “suppressed” and the “total STAT3 level” value is on record as “reduced”. Moreover, the “apoptosis (annexin V, flow cytometry)” value in [4] is reported as “activated apoptosis”. Also, the “cell proliferation and apoptosis with cellular morphological changes” value in data set [1] is “significantly inhibited cell proliferation and induced apoptosis”.
As to `O=C(Nc1ccc([N+](=O)[O-])cc1Cl)c1cc(Cl)ccc1OCCF` [Compound 3], the “antiproliferative activity (in words)” value in [5] is listed as “no significant effects”.
Take `CS(=O)(=O)Nc1ccc(NC(=O)c2cc(Cl)ccc2OC2CCNCC2)c(Cl)c1` [Compound 19]: the “antiproliferative activity (in words)” value in data set [5] is given as “significant loss of the antiproliferative activity”.
For the compound `NCCOc1ccc(Cl)cc1C(=O)Nc1ccc([N+](=O)[O-])cc1Cl` [Compound 11], the “decrease of STAT3 promoter activity” value in data set [2] (10 μM, MDA-MB-231, compared with control) was “approximately 32%”. In data set [3], the “phosphorylated STAT3 (p-STAT3) at Tyr-705” value is “suppressed” and the “total STAT3 level” value is “reduced”. Further, the “cleaved caspase-3” value in data set [6] is listed as “induced”. Moreover, in data set [7], the “cyclin D1” value is recorded as “downregulated”. Further, the “apoptosis (annexin V, flow cytometry)” value in data set [4] is “activated apoptosis”. The “cell proliferation and apoptosis with cellular morphological changes” value in [1] is “significantly inhibited cell proliferation and induced apoptosis”. Moreover, the “inhibition of xenograft tumor growth, i.p.” value in data set [8] (7.5 mg/kg i.p., compared with 12.5 mg/kg niclosamide) is “better effect in inhibiting tumor growth”. Moreover, the “growth of xenograft tumors, oral administration” value in [8] (25 mg/kg p.o., more efficacious than niclosamide at 75 mg/kg) was “significantly reduced”. In addition, the “xenograft tumor growth in vivo (both i.p. & p.o.)” value in data set [8] (nude mice bearing MDA-MB-231 xenografts) is reported as “significantly suppressed”. Also, the signs of toxicity result in data set [9] is on record as “did not show significant signs of toxicity”.
`CN1CCC(Oc2ccc(Cl)cc2C(=O)Nc2ccc([N+](=O)[O-])cc2Cl)CC1` [Compound 4]: the “fold loss of antiproliferative activity in comparison with analogue 10” value in data set [5] (vs analogue 10) was 10 fold.
Consider `CC(=O)Nc1ccc(NC(=O)c2cc(Cl)ccc2OC2CCNCC2)c(Cl)c1` [Compound 20], for which, in data set [5], the “antiproliferative activity (in words)” value is “significant loss of the antiproliferative activity”.
